The results in this text go back to the M2OR odorant receptor database.

Holding throughout (conditions): stereoisomer not certain
Assay [1] has as its target T1, UniProt Q8VF43.
T1 sequence (whole entry): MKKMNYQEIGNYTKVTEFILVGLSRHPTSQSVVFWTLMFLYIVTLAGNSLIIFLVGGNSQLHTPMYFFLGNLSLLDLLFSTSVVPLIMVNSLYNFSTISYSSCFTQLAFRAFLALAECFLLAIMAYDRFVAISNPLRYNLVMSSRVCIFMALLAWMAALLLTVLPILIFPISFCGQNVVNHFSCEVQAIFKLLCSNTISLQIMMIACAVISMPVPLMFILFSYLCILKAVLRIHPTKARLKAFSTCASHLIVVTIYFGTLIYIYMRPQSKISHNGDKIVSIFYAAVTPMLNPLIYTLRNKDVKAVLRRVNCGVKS
The method in brief:
(§1)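 Assay methods differ from source to source, frequently being transient luciferase assays in mammalian cell lines. For each receptor–molecule pair, the label responsive (active) applies when the original authors judged the measured signal statistically different from baseline, and non-responsive (inactive) applies otherwise.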

Assay [2] concerns the target T2, UniProt Q8VF52.
T2 sequence (whole entry): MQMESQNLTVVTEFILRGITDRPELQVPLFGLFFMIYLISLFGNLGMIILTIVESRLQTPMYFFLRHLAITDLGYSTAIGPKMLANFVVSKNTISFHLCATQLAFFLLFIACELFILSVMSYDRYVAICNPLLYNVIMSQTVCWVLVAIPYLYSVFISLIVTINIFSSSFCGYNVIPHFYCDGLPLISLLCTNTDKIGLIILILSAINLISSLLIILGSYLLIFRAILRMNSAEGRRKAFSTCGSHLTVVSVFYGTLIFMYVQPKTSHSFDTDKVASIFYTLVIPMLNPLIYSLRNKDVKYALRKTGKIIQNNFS
The method in brief: as §1

Assay [3] has as its target T3, UniProt Q8VFM8.
T3 sequence (whole entry): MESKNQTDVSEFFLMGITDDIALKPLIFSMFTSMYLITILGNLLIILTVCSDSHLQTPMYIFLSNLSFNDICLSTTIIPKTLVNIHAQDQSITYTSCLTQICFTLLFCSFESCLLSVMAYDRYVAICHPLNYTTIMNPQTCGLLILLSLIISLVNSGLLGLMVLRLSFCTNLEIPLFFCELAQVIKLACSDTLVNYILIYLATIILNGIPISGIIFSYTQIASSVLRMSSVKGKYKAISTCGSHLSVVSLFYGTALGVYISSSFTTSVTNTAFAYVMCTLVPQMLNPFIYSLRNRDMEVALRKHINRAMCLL
The method in brief:
as §1

For assay [4], the target named is UniProt Q8VF87. The method, boiled down: as §1
Chain of UniProt Q8VF87 (Q8VF87 as listed by the source): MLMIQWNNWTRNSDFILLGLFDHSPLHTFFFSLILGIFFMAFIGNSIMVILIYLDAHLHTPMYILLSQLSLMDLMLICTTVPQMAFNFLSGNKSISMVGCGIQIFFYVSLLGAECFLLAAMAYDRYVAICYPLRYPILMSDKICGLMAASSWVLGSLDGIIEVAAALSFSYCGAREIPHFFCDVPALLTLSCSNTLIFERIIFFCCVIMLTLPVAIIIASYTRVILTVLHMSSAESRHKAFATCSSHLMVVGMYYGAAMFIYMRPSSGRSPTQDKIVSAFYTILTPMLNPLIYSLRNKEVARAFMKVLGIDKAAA

In the case of `OCCCCCCCCCO`, the “odorant receptor agonist call” value in assay [1], in assay [2] and in assay [3] was “inactive” in each case.
As to `CCc1ccc(O)cc1`, the “odorant receptor agonist call” value in assay [1], in assay [2] and in assay [3] was “inactive” each time.
As to `CCC(S)C(C)CO` (stereo unspecified), in assay [4], the “odorant receptor agonist call” value is “inactive”.
Regarding `C=C1C2CCC(C2)C1(C)C` (stereo unspecified), the “odorant receptor agonist call” value in assay [1], in assay [2] and in assay [3] was “inactive” throughout.
As to `CC=C(C)C=O`, the “odorant receptor agonist call” value in assay [1], in assay [2] and in assay [3] was “inactive” in each case.
As to `CCCCCC=CCCC=O`, the “odorant receptor agonist call” value in assay [1], in assay [2] and in assay [3] was “inactive” throughout.
Turning to `CCc1ncc(C)nc1CC`, the “odorant receptor agonist call” value in assay [1], in assay [2] and in assay [3] was “inactive” each time.
For `C=CC(=C)CCC=C(C)C`, the “odorant receptor agonist call” value in assay [1], in assay [2] and in assay [3] was “inactive” throughout.
With `CC=CC(=O)C1=C(C)CCCC1(C)C`, the “odorant receptor agonist call” value in assay [1] and in assay [3] was “inactive” each time. The “odorant receptor agonist call” value in assay [2] was “active”.
Take `CC(C)CS`: the “odorant receptor agonist call” value in assay [1], in assay [2] and in assay [3] was “inactive” each time.
In the case of `CC(=O)C1(C)CC2=C(CCCC2(C)C)CC1C` (stereo unspecified), the “odorant receptor agonist call” value in assay [1], in assay [2] and in assay [3] was “inactive” in each case.
Turning to `CCCC(C)C(=O)OCC` (stereo unspecified), the “odorant receptor agonist call” value in assay [1], in assay [2] and in assay [3] was “inactive” each time.
Consider `CC1CCC(C(C)C)C(=O)C1` (stereo unspecified), for which the “odorant receptor agonist call” value in assay [1], in assay [2] and in assay [3] was “inactive” throughout.
Turning to `CCCCCC(C)O` (stereo unspecified), the “odorant receptor agonist call” value in assay [1], in assay [2] and in assay [3] was “inactive” throughout.
With `C1CCOC1`, the “odorant receptor agonist call” value in assay [1], in assay [2] and in assay [3] was “inactive” throughout.
On to `C=C(C)C1CC=C(C)CC1` (stereo unspecified), for which the “odorant receptor agonist call” value in assay [1], in assay [2] and in assay [3] was “inactive” throughout.
